Key:
Type in all cases: functional
[1] = tested on: Brassica rapa subsp. oleifera; test: Herbicidal activity against Brassica rapa subsp. oleifera assessed as inhibition in green house at 1500 g/ha pre-emergence treatment measured after 15 days; conditions: 360 h
In short: (§1)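 Greenhouse pot test. Two replicates per treatment. Control was the same amount of water, N,N-dimethylformamide and Tween 20. Fresh weights were taken 15 days after treatment, and percentage inhibition was calculated relative to controls.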

[2] = tested on: Echinochloa crus-galli; test: Herbicidal activity against Echinochloa crus-galli (barnyard grass) assessed as inhibition of seedling growth at 100 ug/ml at 28 +/- 1 degC measured after 65 hr by cup test
[3] = tested on: Echinochloa crus-galli; test: Herbicidal activity against Echinochloa crus-galli (barnyard grass) assessed as inhibition of seedling growth at 10 ug/ml at 28 +/- 1 degC measured after 65 hr by cup test
[4] = tested on: Brassica rapa subsp. oleifera; test: Herbicidal activity against Brassica rapa subsp. oleifera assessed as inhibition of root growth at 100 ug/ml at 28 +/- 1 degC measured after 65 hr by root test
In short: (§2)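 Rape seeds were presoaked 4 h in distilled water. About 15 seeds were placed per 6-cm Petri plate on filter paper pre-wetted with 2 mL inhibitor solution. Plates germinated in the dark for 65 h at 28 ± 1 °C. Root length of 10 roots per plate was measured and averaged. Result expressed as percentage inhibition.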

[5] = tested on: Brassica rapa subsp. oleifera; test: Herbicidal activity against Brassica rapa subsp. oleifera assessed as inhibition of root growth at 10 ug/ml at 28 +/- 1 degC measured after 65 hr by root test; in short: as §2
[6] = tested on: Digitaria sanguinalis; test: Herbicidal activity against Digitaria sanguinalis (hairy crabgrass) assessed as inhibition in green house at 93.75 g/ha pre-emergence treatment measured after 15 days; conditions: 360 h; in short: as §1
[7] = tested on: Digitaria sanguinalis; test: Herbicidal activity against Digitaria sanguinalis (hairy crabgrass) assessed as inhibition in green house at 187.5 g/ha pre-emergence treatment measured after 15 days; conditions: 360 h; in short: as §1
[8] = tested on: Digitaria sanguinalis; test: Herbicidal activity against Digitaria sanguinalis (hairy crabgrass) assessed as inhibition in green house at 375 g/ha pre-emergence treatment measured after 15 days; conditions: 360 h; in short: as §1
[9] = tested on: Digitaria sanguinalis; test: Herbicidal activity against Digitaria sanguinalis (hairy crabgrass) assessed as inhibition in green house at 750 g/ha pre-emergence treatment measured after 15 days; conditions: 360 h; in short: as §1
[10] = tested on: Echinochloa crus-galli; test: Herbicidal activity against Echinochloa crus-galli (barnyard grass) assessed as inhibition in green house at 93.75 g/ha pre-emergence treatment measured after 15 days; conditions: 360 h; in short: as §1
[11] = tested on: Echinochloa crus-galli; test: Herbicidal activity against Echinochloa crus-galli (barnyard grass) assessed as inhibition in green house at 187.5 g/ha pre-emergence treatment measured after 15 days; conditions: 360 h; in short: as §1
[12] = tested on: Echinochloa crus-galli; test: Herbicidal activity against Echinochloa crus-galli (barnyard grass) assessed as inhibition in green house at 375 g/ha pre-emergence treatment measured after 15 days; conditions: 360 h; in short: as §1
[13] = tested on: Echinochloa crus-galli; test: Herbicidal activity against Echinochloa crus-galli (barnyard grass) assessed as inhibition in green house at 750 g/ha pre-emergence treatment measured after 15 days; conditions: 360 h; in short: as §1
[14] = tested on: Digitaria sanguinalis; test: Herbicidal activity against Digitaria sanguinalis (hairy crabgrass) assessed as inhibition in green house at 1500 g/ha post-emergence treatment measured after 15 days; conditions: 360 h; in short: as §1
[15] = tested on: Digitaria sanguinalis; test: Herbicidal activity against Digitaria sanguinalis (hairy crabgrass) assessed as inhibition in green house at 1500 g/ha pre-emergence treatment measured after 15 days; conditions: 360 h; in short: as §1
[16] = tested on: Echinochloa crus-galli; test: Herbicidal activity against Echinochloa crus-galli (barnyard grass) assessed as inhibition in green house at 1500 g/ha post-emergence treatment measured after 15 days; conditions: 360 h; in short: as §1
[17] = tested on: Echinochloa crus-galli; test: Herbicidal activity against Echinochloa crus-galli (barnyard grass) assessed as inhibition in green house at 1500 g/ha pre-emergence treatment measured after 15 days; conditions: 360 h; in short: as §1
[18] = tested on: Amaranthus retroflexus; test: Herbicidal activity against Amaranthus retroflexus assessed as inhibition in green house at 1500 g/ha pre-emergence treatment measured after 15 days; conditions: 360 h; in short: as §1
[19] = tested on: Amaranthus retroflexus; test: Herbicidal activity against Amaranthus retroflexus assessed as inhibition in green house at 1500 g/ha post-emergence treatment measured after 15 days; conditions: 360 h; in short: as §1
[20] = tested on: Brassica rapa subsp. oleifera; test: Herbicidal activity against Brassica rapa subsp. oleifera assessed as inhibition in green house at 1500 g/ha post-emergence treatment measured after 15 days; conditions: 360 h; in short: as §1

SMILES | inhibition at 1500 g/ha [1] [%] | inhibition at 100 µg/mL [2] [%] | inhibition at 10 µg/mL [3] [%] | inhibition at 100 µg/mL [4] [%] | inhibition at 10 µg/mL [5] [%] | inhibition at 93.75 g/ha [6] [%] | inhibition at 187.5 g/ha [7] [%] | inhibition at 375 g/ha [8] [%] | inhibition at 750 g/ha [9] [%] | inhibition at 93.75 g/ha [10] [%] | inhibition at 187.5 g/ha [11] [%] | inhibition at 375 g/ha [12] [%] | inhibition at 750 g/ha [13] [%] | inhibition at 1500 g/ha [14] [%] | inhibition at 1500 g/ha [15] [%] | inhibition at 1500 g/ha [16] [%] | inhibition at 1500 g/ha [17] [%] | inhibition at 1500 g/ha [18] [%] | inhibition at 1500 g/ha [19] [%] | inhibition at 1500 g/ha [20] [%]
CCOc1ccc(/C(O)=C2\C(=O)CN(C(C)C)C2=O)cc1 | 0 | 80 | 79 | 82 | 8 | 22 | 84 | 94 | 96 | 8 | 52 | 94 | 98 | 0 | 98 | 19 | 100 | 0 | 0 | 0
COc1ccc(/C(O)=C2\C(=O)CN(C(C)C)C2=O)c(OC)c1 | – | 80 | 78 | 69 | 27 | 0 | 68 | 77 | 93 | 34 | 93 | 100 | 100 | – | – | – | – | – | – | –
COc1ccc(/C(O)=C2\C(=O)CN(C3CC3)C2=O)cc1 | 0 | 66 | 62 | 70 | 35 | – | – | 69 | 73 | – | – | 7 | 69 | 0 | 57 | 0 | 81 | 0 | 0 | 0
CCOc1ccc(/C(O)=C2\C(=O)CN(C3CC3)C2=O)cc1 | 6 | 79 | 78 | 47 | 0 | – | 18 | 33 | 77 | – | 0 | 13 | 99 | 6 | 42 | 0 | 100 | 0 | 13 | 0
CC(C)N1CC(=O)/C(=C(/O)c2cccc(Oc3ccccc3)c2)C1=O | 0 | 67 | 57 | 81 | 0 | – | – | – | – | – | – | – | – | 0 | 0 | 0 | 0 | 0 | 9 | 0
CS(=O)(=O)c1ccc(C(=O)C2C(=O)CCCC2=O)c(Cl)c1 [SULCOTRIONE] | – | – | – | – | – | 100 | 100 | 100 | 100 | 70 | 93 | 100 | 100 | – | – | – | – | – | – | –
